Measurements from PubChem BioAssay.
Inconclusive results are not listed.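 How the source made its calls, unless noted: active means inhibition over a set limit, the all-compound mean plus 3 SD, in both replicate runs; inconclusive means over that limit in just one replicate run; inactive means at or under that limit in both runs.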

Columns and labels:
[1] = S. cerevisiae growth inhibition in permissive medium (OD615), pilot counter-assay for S. cerevisiae lifespan shortening project, permissive growth control (AID 705;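 active means growth inhibition above 25% in both replicates, a cutoff set 3 SD above the mean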); conditions: OD615, 24 h, at 10 µM, hits give high values
Procedure, shortened: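 System: engineered DeaD yeast; Medium: permissive raffinose/galactose medium; Compound dosing: 10 µM single dose, 0.25% DMSO; Incubation: 4 h cell pre-growth, 24 h exposure at 30 °C; Technique: OD at 615 nm; Evaluation: growth inhibition from lowered OD615 after 24 h.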

[2] = S. cerevisiae growth inhibition in restrictive medium, OD615, pilot screen, restrictive growth control, yeast lifespan reduction project (AID 706;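 active means growth inhibition above a set limit, 3 SD over mean compound inhibition, in both replicates, cut at about 43% in these data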;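 further: modified DeaD lifespan yeast strain shifted to restrictive glucose medium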); conditions: OD615, 48 h, at 10 µM, hits give high values
Procedure, shortened: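 Material: modified S. cerevisiae; buffer or medium: CSMM-D glucose medium; doses: one concentration, 10 µM final, 0.25% DMSO; incubation: 48 h compound exposure at 30 °C; detection: optical density at 615 nm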

[3] = doxorubicin toxicity protection in MRP-1 cells – H69AR cells, CellTiter-Glo, duplicate, MRP-1 activator project, pilot screen (AID 807;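 active means viability increase at or above a cutoff of the median across tested compounds plus 3 SD, cut at about 8.5% in these data, passing the limit was not always enough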;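 further: compound pretreatment 18-22 h then 72 h combined with doxorubicin; 0% = doxorubicin alone and 100% = vehicle without doxorubicin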); conditions: H69AR viability with doxorubicin, CellTiter-Glo luminescence; at 10 µM; hits give high values
[4] = viability of HCT116 without oncogenic beta-catenin – human colon tumor cells, pilot screen (AID 823;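 active means cell viability at or below a set limit in both duplicate runs, the limit being the all-compound median minus 4 SD, cut at about 23% in these data, passing the limit was not always enough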;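 further: 0% = wells killed by 20 µM Hyamine and 100% = untreated DMSO cell wells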); conditions: HCT116 beta-catenin knockout viability, CellTiter-Glo, 60 h; at 10 µM; hits give low values
[5] = viability of PTEN-null HCT116 cells – cell-based, HCT116 clonal line, CellTiter-Glo, pilot screen (AID 824;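 active means viability at or below 27.92% in each of two runs, the all-compound median minus 4 SD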;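 further: 0% = 20 µM Hyamine control and 100% = vehicle cell control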); conditions: HCT116 PTEN-deleted viability, 60 h, at 10 µM, hits give low values
[6] = RAM pathway blockade in budding yeast – dse1pr::URA3 reporter, 5-FOA selection, pilot screen (AID 869);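 further: 0% = DMSO wells with no growth and 100% = 10 µM 1-NA-PP1 with full growth; RAM network block rescues cells from 5-FOA so hits raise OD615 growth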; conditions: S. cerevisiae dse1pr::URA3 5-FOA growth, OD615, 2 d; at 10 µM; hits give high values; strain carries analog-sensitive mutant Cbk1 kinase
[7] = RAM signaling pathway blockade in yeast – S. cerevisiae, Pdr1DBD-CYC8 efflux-inhibited sensitized strain, primary screen (AID 1298;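 active means RAM network inhibition above 8.4% in each of two replicates, 3 SD over the compound average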;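 further: 0% = DMSO untreated cells without growth and 100% = 10 µM 1-NA-PP1 full growth; higher means more yeast growth rescued from 5-FOA killing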); conditions: S. cerevisiae cbk1-as DSE1-URA3 strain, 5-FOA growth OD615, 2 d; at 50 µM; hits give high values

Cc1cnc(N)c2c(=O)oc3ccccc3c12
inactive: growth inhibition [1] -0.41% | growth inhibition [2] 24.5% | viability increase [3] -4.45% | viability [4] 103% | viability [5] 92.8% | inhibition [6] 1.61% | RAM network inhibition [7] 1.88%

CCC(Sc1nc(C)cc(=O)[nH]1)C(=O)Nc1ccc(Cl)cn1 (stereo unspecified)
inactive: growth inhibition [1] -2.36% | growth inhibition [2] 26.5% | viability increase [3] -3.4% | viability [4] 98.9% | viability [5] 96.7% | inhibition [6] 1.84% | RAM network inhibition [7] 3.08%

COc1ccc(N(CC(=O)NCc2ccco2)S(=O)(=O)c2c(C)nn(C)c2C)cc1
inactive: growth inhibition [1] -11% | growth inhibition [2] -12.6% | viability increase [3] -4.02% | viability [4] 89.8% | viability [5] 92.6% | inhibition [6] 0.185% | RAM network inhibition [7] 0.73%

COc1cccc(C2c3c(oc4ccccc4c3=O)C(=O)N2c2ccccn2)c1 (stereo unspecified)
inactive: growth inhibition [1] -2.5% | growth inhibition [2] -15.9% | viability increase [3] 0.48% | viability [4] 92.4% | viability [5] 97.2% | inhibition [6] 0.28% | RAM network inhibition [7] 4.39%

CN=C1SC(CC(=O)Nc2ccccc2F)C(=O)N1C (stereo unspecified)
inactive: growth inhibition [1] 0.635% | growth inhibition [2] 0.465% | viability increase [3] -0.48% | viability [4] 112% | viability [5] 98.9% | inhibition [6] 1.99% | RAM network inhibition [7] 1.28%

CCOC(=O)Cn1c(C)cc(=O)c2cccc(C)c21
inactive: growth inhibition [1] -19.8% | growth inhibition [2] -12.9% | viability increase [3] 0.49% | viability [4] 92% | viability [5] 96.9% | inhibition [6] 0.035% | RAM network inhibition [7] 1.15%

COc1ccc(CNC(=O)c2cnc3scc(C)n3c2=O)cc1
inactive: growth inhibition [1] -13.9% | growth inhibition [2] -6.35% | viability increase [3] 3.79% | viability [4] 102% | viability [5] 93.8% | inhibition [6] 0.925% | RAM network inhibition [7] 11.9%

CC(=O)Nc1nnc(C)s1
inactive: growth inhibition [1] -17% | growth inhibition [2] -8.07% | viability increase [3] -2.11% | viability [4] 103% | viability [5] 93.3% | inhibition [6] 1.29% | RAM network inhibition [7] 1.53%

O=C(NC1CCCCCC1)C1CCN(C(=O)Cc2ccccc2)CC1
inactive: growth inhibition [1] -11.1% | growth inhibition [2] -9.52% | viability increase [3] -1.12% | viability [4] 101% | viability [5] 94.3% | inhibition [6] 0.785% | RAM network inhibition [7] 3.07%

O=C(CSc1nccn1-c1cccc(Cl)c1)Nc1ccc2c(c1)OCCO2
inactive: growth inhibition [1] -11.7% | growth inhibition [2] 2.4% | viability increase [3] 6.11% | viability [4] 101% | viability [5] 93% | inhibition [6] 2.52% | RAM network inhibition [7] 3.35%

C=CCn1c(CCCNC(=O)CCC)nc2ccccc21
inactive: growth inhibition [1] 2% | growth inhibition [2] 0.97% | viability increase [3] -0.01% | viability [4] 99.4% | viability [5] 103% | inhibition [6] -0.095% | RAM network inhibition [7] 4.24%

Cc1ccccc1-n1c(Cn2c(=O)sc3ccccc32)nnc1SCC(=O)Nc1nccs1
inactive: growth inhibition [1] -3.9% | growth inhibition [2] -13% | viability increase [3] -5.13% | viability [4] 75.2% | viability [5] 59.9% | inhibition [6] 2.25% | RAM network inhibition [7] 5.86%

Cc1cc(Nc2ccc(F)c(Cl)c2)n2nc(C)nc2n1
inactive: growth inhibition [1] 1.03% | growth inhibition [2] 15.8% | viability increase [3] -3.61% | viability [4] 97.2% | viability [5] 92.4% | inhibition [6] 1.94% | RAM network inhibition [7] 0.68%

CC(=O)c1cccc(NC(=O)c2cc(C(C)C)on2)c1
inactive: growth inhibition [1] -14.6% | growth inhibition [2] 0.275% | viability increase [3] -1.46% | viability [4] 104% | viability [5] 97.7% | inhibition [6] 0.785% | RAM network inhibition [7] 0.94%

CCN(CC)CCN1C(=O)c2ccccc2NC1c1cccc(F)c1 (stereo unspecified)
inactive: growth inhibition [1] -8.46% | growth inhibition [2] 1.83% | viability increase [3] -2.21% | viability [4] 84.4% | viability [5] 91.4% | inhibition [6] 0.75% | RAM network inhibition [7] 8.87%

Cc1cccc(N2CCN(C(c3cccs3)c3nnnn3C(C)(C)C)CC2)c1C (stereo unspecified)
inactive: growth inhibition [1] -10.2% | growth inhibition [2] -9.96% | viability increase [3] -0.98% | viability [4] 55.5% | viability [5] 56.7% | inhibition [6] 0.97% | RAM network inhibition [7] 5.15%

Cc1ccc(C)c(SCC(=O)OCC(=O)c2ccco2)c1
inactive: growth inhibition [1] -21.2% | growth inhibition [2] -14.6% | viability increase [3] -3.35% | viability [4] 88.9% | viability [5] 91.6% | inhibition [6] 0.705% | RAM network inhibition [7] 2.26%

CCN(CC)CCNC(=O)Cn1cnc2sc(C)c(S(=O)(=O)N3CCOCC3)c2c1=O
inactive: growth inhibition [1] 6.37% | growth inhibition [2] 4.68% | viability increase [3] -1.11% | viability [4] 99% | viability [5] 99.3% | inhibition [6] 0.39% | RAM network inhibition [7] 6.22%

CP(=O)(COC(=O)c1ccccc1)COC(=O)c1ccccc1
inactive: growth inhibition [1] -20.8% | growth inhibition [2] -19% | viability increase [3] -0.63% | viability [4] 100% | viability [5] 96.5% | inhibition [6] 3.13% | RAM network inhibition [7] 1.26%

Cc1c(N=C2C(=O)Nc3ccccc32)c(=O)n(-c2ccccc2)n1C
inactive: growth inhibition [1] -1.19% | growth inhibition [2] 0.225% | viability increase [3] -2.29% | viability [4] 108% | viability [5] 90.3% | inhibition [6] 0.61% | RAM network inhibition [7] 1.79%

CCCN1CCN(C(=O)C2CCN(S(=O)(=O)c3ccc4c(c3)oc(=O)n4C)CC2)CC1
inactive: growth inhibition [1] -6.11% | growth inhibition [2] -13.9% | viability increase [3] -0.29% | viability [4] 108% | viability [5] 98.5% | inhibition [6] 3.06% | RAM network inhibition [7] -1.87%

O=C(c1cnn2ccccc12)N(Cc1ccco1)C1CCCC1
inactive: growth inhibition [1] -12% | growth inhibition [2] -4.11% | viability increase [3] -3.08% | viability [4] 70% | viability [5] 69.8% | inhibition [6] 2.74% | RAM network inhibition [7] 1.62%

Fc1ccc(C2CC(c3ccccc3)Nc3ncnn32)cc1 (stereo unspecified)
inactive: growth inhibition [1] -10.3% | growth inhibition [2] -3.12% | viability increase [3] -0.63% | viability [4] 93.5% | viability [5] 98.1% | inhibition [6] 1.04% | RAM network inhibition [7] 1.19%

CCOC(=O)c1sc(NC(C)=O)cc1C
inactive: growth inhibition [1] -1.26% | growth inhibition [2] 4.88% | viability increase [3] 0.69% | viability [4] 115% | viability [5] 96% | inhibition [6] 0.47% | RAM network inhibition [7] 1.02%

CCOc1ccc(NC(=O)CSc2nc3c(c(=O)n2C)SC(C)C3)cc1 (stereo unspecified)
inactive: growth inhibition [1] -13.6% | growth inhibition [2] -13.2% | viability increase [3] -0.83% | viability [4] 93.5% | viability [5] 91.6% | inhibition [6] 4.75% | RAM network inhibition [7] 5.69%

COc1ccc(CCNc2ncnc3nc[nH]c23)cc1OC
inactive: growth inhibition [1] 0.1% | growth inhibition [2] 20% | viability increase [3] -3.11% | viability [4] 82.8% | viability [5] 84.7% | inhibition [6] 0.57% | RAM network inhibition [7] 1.46%

COc1ccccc1-c1nc2n(n1)C(c1ccccc1Cl)C(C(N)=O)=C(C)N2 (stereo unspecified)
inactive: growth inhibition [1] -11.6% | growth inhibition [2] -6.96% | viability increase [3] -6.22% | viability [4] 91% | viability [5] 85.9% | inhibition [6] -0.085% | RAM network inhibition [7] -1.52%

COc1ccc(C(=O)c2cnc(C(C)C)n2C)cc1
inactive: growth inhibition [1] -3.74% | growth inhibition [2] -9.59% | viability increase [3] 2.12% | viability [4] 98.2% | viability [5] 90.2% | inhibition [6] 1.88% | RAM network inhibition [7] 4.97%

O=C1CCc2cc(S(=O)(=O)N3CCCC3C(=O)N3CCN(c4ccccc4)CC3)ccc2N1 (stereo unspecified)
inactive: growth inhibition [1] -10.3% | growth inhibition [2] -12.1% | viability increase [3] -3.91% | viability [4] 105% | viability [5] 85% | inhibition [6] 3.67% | RAM network inhibition [7] 4.76%

Cc1cc(C)n(S(=O)(=O)c2cccc(Cl)c2Cl)n1
inactive: growth inhibition [1] -2.69% | growth inhibition [2] -0.205% | viability increase [3] -1.97% | viability [4] 96.8% | viability [5] 93.6% | inhibition [6] 0.73% | RAM network inhibition [7] 2.28%

c1ccc2c(c1)nc(N1CCOCC1)c1nnnn12
inactive: growth inhibition [1] -7.82% | growth inhibition [2] -4.7% | viability increase [3] -3.18% | viability [4] 109% | viability [5] 103% | inhibition [6] 1.38% | RAM network inhibition [7] 10.4%

O=C(Oc1c(Cl)cc(Cl)c2cccnc12)N1CCOCC1
inactive: growth inhibition [1] -1.54% | growth inhibition [2] 2.49% | viability increase [3] -2.13% | viability [4] 99.7% | viability [5] 95.3% | inhibition [6] 0.74% | RAM network inhibition [7] 0.25%

Cc1c(C(=O)NCc2ccco2)sc2nc(-c3ccccc3)cn12
inactive: growth inhibition [1] 3.59% | growth inhibition [2] 10.2% | viability increase [3] -4.77% | viability [4] 78.6% | viability [5] 67.3% | inhibition [6] 0.04% | RAM network inhibition [7] 2.7%
